This note sets out measurements from ChEMBL document CHEMBL1221168, “Activity-based probes that target diverse cysteine protease families” (Nat Chem Biol, 2005).

In test [1] the target is T1, Legumain (Homo sapiens) (UniProt Q99538).
T1 sequence (whole entry): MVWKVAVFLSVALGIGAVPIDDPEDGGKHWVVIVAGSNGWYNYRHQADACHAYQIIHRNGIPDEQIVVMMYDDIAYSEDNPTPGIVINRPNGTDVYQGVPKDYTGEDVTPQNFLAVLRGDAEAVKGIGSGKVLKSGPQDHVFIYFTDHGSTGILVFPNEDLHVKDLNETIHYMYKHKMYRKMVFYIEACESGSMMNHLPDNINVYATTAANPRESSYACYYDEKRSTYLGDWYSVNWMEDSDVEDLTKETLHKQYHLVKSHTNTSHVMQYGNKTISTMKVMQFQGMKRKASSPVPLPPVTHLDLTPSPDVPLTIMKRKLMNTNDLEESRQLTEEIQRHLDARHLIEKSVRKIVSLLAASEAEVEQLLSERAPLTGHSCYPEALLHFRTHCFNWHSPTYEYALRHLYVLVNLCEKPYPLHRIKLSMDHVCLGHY
The test is described as follows: Binding affinity to human purified legumain assessed as protein labeling. The settings on record: tested as the 125I-labelled form.

Another test has as its target T2, Legumain (Mus musculus) (UniProt O89017).
T2 sequence (whole entry): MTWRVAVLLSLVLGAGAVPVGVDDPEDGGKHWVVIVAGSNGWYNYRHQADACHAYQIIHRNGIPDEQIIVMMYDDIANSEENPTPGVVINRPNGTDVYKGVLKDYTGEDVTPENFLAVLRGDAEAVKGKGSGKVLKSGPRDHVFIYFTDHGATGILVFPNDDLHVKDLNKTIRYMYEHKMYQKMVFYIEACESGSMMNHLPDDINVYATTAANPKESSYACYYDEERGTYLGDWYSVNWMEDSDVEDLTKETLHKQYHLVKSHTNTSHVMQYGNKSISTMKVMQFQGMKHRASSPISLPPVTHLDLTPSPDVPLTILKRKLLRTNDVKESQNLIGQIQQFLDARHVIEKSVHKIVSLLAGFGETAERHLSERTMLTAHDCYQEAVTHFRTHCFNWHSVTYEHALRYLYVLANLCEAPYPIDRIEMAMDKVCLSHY
In words: Binding affinity to legumain in mouse spleen lysates assessed as protein labeling at 10 uM after 30 mins by SDS-PAGE based affinity blotting. In kind it is tissue-based. The settings on record: tested as the 125I-labelled form.

Test [2] concerns the target T1, Legumain (Homo sapiens). The test is described as follows: Binding affinity to legumain in human 2.2.93 cells assessed as protein labeling at 10 uM after 30 mins by SDS-PAGE based affinity blotting. In kind it is cell-based. As to conditions: tested as the 125I-labelled form. The essentials: (§1)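 B cell lines (2.2.93, 8.1.6, Raji) and Jurkat T cell pellets were lysed in 50 mM citrate phosphate, 1% CHAPS, 0.5% Triton, 5 mM DTT for 10 min on ice, then spun at 14,000g for 15 min at 4 °C. Lysates were set to 1 mg/ml in citrate phosphate pH 5.8, 0.1% CHAPS, 5 mM DTT and labeled for 30 min at 37 °C. Read-out was SDS-PAGE and biotin affinity blot.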

Test [3] deals with T1, Legumain (Homo sapiens). In words: Binding affinity to legumain in human 8.1.6 cells assessed as protein labeling at 10 uM after 30 mins by SDS-PAGE based affinity blotting. In kind it is cell-based. As to conditions: tested as the 125I-labelled form. Put shortly:
as §1

The target of test [4] is T1, Legumain (Homo sapiens). In words: Binding affinity to legumain in human Raji cells assessed as protein labeling at 10 uM after 30 mins by SDS-PAGE based affinity blotting. In kind it is cell-based. The settings on record: tested as the 125I-labelled form. The essentials: as §1
Test [5] concerns the target T1, Legumain (Homo sapiens). In words: Binding affinity to legumain in human Jurkat T cells assessed as protein labeling at 10 uM after 30 mins by SDS-PAGE based affinity blotting. In kind it is cell-based. As to conditions: tested as the 125I-labelled form. The essentials:
as §1

The target of test [6] is T1, Legumain (Homo sapiens). The test is described as follows: Binding affinity to legumain in human 8.1.6 cells assessed as protein labeling at 10 uM after 30 mins immunoprecipitation. In kind it is cell-based. As to conditions: tested as the 125I-labelled form. The essentials: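 8.1.6 B cell lysate at 1 mg/ml in citrate phosphate pH 5.8, 0.1% CHAPS, 5 mM DTT was labeled with probe for 30 min at 37 °C. Legumain was then immunoprecipitated with polyclonal anti-legumain antisera. Input, pellet and supernatant were probed for biotinylated proteins.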

Test [7] has as its target T3, Caspase-3 (Homo sapiens) (UniProt P42574).
T3 sequence (whole entry): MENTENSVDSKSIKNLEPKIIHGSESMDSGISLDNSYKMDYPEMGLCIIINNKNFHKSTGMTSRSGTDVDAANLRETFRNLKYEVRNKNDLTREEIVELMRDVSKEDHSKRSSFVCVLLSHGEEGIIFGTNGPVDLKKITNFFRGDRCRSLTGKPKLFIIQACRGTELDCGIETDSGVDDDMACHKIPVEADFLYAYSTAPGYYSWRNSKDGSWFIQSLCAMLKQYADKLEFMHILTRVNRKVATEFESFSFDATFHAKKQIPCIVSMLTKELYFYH
The test is described as follows: Binding affinity to human recombinant caspase 3 assessed as protein labeling by SDS-PAGE based affinity blotting. The settings on record: tested as the 125I-labelled form.

The next test addresses T4, Caspase-6 (Homo sapiens) (UniProt P55212).
T4 sequence (whole entry): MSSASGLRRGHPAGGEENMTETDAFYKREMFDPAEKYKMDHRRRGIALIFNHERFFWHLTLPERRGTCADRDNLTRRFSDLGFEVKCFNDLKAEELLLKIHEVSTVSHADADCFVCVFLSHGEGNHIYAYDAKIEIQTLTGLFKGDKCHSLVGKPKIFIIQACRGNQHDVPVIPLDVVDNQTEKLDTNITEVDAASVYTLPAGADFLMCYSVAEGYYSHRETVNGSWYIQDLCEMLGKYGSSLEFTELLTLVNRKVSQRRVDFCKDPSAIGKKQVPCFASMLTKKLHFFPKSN
In words: Binding affinity to human recombinant caspase 6 assessed as protein labeling by SDS-PAGE based affinity blotting. As to conditions: tested as the 125I-labelled form.

In test [8] the target is T5, Caspase-7 (Homo sapiens) (UniProt P55210).
T5 sequence (whole entry): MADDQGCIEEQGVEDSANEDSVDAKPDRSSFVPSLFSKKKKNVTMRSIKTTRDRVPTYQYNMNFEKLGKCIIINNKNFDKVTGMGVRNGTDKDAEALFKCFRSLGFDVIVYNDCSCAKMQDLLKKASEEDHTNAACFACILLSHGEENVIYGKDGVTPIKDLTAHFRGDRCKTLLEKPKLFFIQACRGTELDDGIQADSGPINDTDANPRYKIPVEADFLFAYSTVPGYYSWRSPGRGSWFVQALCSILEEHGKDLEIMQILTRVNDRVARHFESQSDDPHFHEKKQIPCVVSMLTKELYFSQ
In words: Binding affinity to human recombinant caspase 7 assessed as protein labeling by SDS-PAGE based affinity blotting. As to conditions: tested as the 125I-labelled form.

A further test has as its target Caspase-8 (Homo sapiens) (UniProt Q14790). In words: Binding affinity to human recombinant caspase 8 assessed as protein labeling by SDS-PAGE based affinity blotting. The settings on record: tested as the 125I-labelled form.
Test [9] concerns the target T1, Legumain (Homo sapiens). In words: Binding affinity to legumain in human 8.1.6 cells assessed as protein labeling at 1 uM at acidic pH after 30 mins by SDS-PAGE based affinity blotting. As to conditions: tested as the 125I-labelled form.
Test [10] addresses T3, Caspase-3 (Homo sapiens). The test is described as follows: Binding affinity to caspase 3 in human Sh-SY-5Y cells extracts assessed as protein labeling by SDS-PAGE based affinity blotting. In kind it is cell-free.
In test [11] the target is T5, Caspase-7 (Homo sapiens). The test is described as follows: Binding affinity to caspase 7 in human Sh-SY-5Y cells extracts assessed as protein labeling by SDS-PAGE based affinity blotting. In kind it is cell-free.
Test [12] concerns the target T6, Caspase-9 (Homo sapiens) (UniProt P55211).
T6 sequence (whole entry): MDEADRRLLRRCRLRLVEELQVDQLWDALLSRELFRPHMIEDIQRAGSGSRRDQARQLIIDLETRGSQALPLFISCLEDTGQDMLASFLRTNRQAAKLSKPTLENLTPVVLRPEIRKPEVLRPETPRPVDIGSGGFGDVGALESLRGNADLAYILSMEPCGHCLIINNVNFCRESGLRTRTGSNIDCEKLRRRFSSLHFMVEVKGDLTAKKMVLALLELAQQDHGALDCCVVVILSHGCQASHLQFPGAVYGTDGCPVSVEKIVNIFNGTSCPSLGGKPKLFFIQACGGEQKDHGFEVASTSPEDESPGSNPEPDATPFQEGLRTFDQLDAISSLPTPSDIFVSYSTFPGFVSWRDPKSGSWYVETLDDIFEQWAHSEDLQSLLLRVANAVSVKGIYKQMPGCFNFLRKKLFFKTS
The test is described as follows: Binding affinity to human recombinant caspase 9 assessed as protein labeling by SDS-PAGE based affinity blotting. As to conditions: tested as the 125I-labelled form.

For test [13], the target named is T6, Caspase-9 (Homo sapiens). In words: Binding affinity to caspase 9 in human Sh-SY-5Y cells extracts assessed as protein labeling by SDS-PAGE based affinity blotting. In kind it is cell-free.

Calls of active or inactive are those of the source. No cut-off for these calls is given here. Square brackets hold non-standard residues; d marks the D form. Peptide text beside a SMILES is read from it. * marks the point of attachment. ξ: configuration not given here. AspCH2OBz(2,6-Me2) = Cc1cccc(C)c1C(=O)OCC(=O)[C@H](CC(=O)O)N*; Biotin = O=C1N[C@H]2[C@H](CS[C@H]2CCCCC(=O)*)N1; Tyr(3-I) = N[C@@H](Cc1ccc(O)c(I)c1)C(=O)O; X1 = O=C1N[C@@H]2CSC(CCCCC(=O)*)[C@@H]2N1; ξD = NC(CC(=O)O)C(=O)O; Ahx = NCCCCCC(=O)O; CH2F = FC*

Chain of Caspase-8 (Homo sapiens) (Q14790 217-374 limits assumed): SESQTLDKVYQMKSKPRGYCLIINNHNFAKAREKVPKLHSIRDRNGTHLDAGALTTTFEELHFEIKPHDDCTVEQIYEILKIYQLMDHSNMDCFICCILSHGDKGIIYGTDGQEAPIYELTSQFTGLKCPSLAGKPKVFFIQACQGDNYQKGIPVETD
Chain of Caspase-8 (Homo sapiens) (Q14790 385-479 limits assumed): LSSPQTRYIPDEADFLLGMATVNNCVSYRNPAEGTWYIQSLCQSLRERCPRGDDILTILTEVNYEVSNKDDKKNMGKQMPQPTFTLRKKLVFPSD

Consider `CC(=O)N[C@@H](CCCCNC(=O)CCCCC1SC[C@H]2NC(=O)N[C@@H]12)C(=O)N[C@@H](Cc1ccc(O)c(I)c1)C(=O)NCCCCCC(=O)N[C@@H](CC(=O)O)C(=O)COC(=O)c1c(C)cccc1C` (stereo not given in full), for which the result at Legumain (Homo sapiens) [1], at Legumain (Mus musculus), on Legumain (Homo sapiens) [2], at Legumain (Homo sapiens) [3], on Legumain (Homo sapiens) [4] and at Legumain (Homo sapiens) [5] was Active. Also, the outcome on Legumain (Homo sapiens) [6], at Caspase-3 (Homo sapiens) [7], at Caspase-6 (Homo sapiens), at Caspase-7 (Homo sapiens) [8], at Caspase-8 (Homo sapiens) and on Legumain (Homo sapiens) [9] was Active.

Take `COC(=O)CC(NC(=O)[C@H](C)NC(=O)[C@@H](NC(=O)CCCCCNC(=O)CCCC[C@@H]1SC[C@@H]2NC(=O)N[C@@H]21)C(C)C)C(=O)CF` (stereo partly drawn) ({Biotin-Ahx}-Val-Ala-[ξD](OMe)-CH2F): the outcome on Caspase-3 (Homo sapiens) [10] and at Caspase-7 (Homo sapiens) [11] was Active.

Turning to `CC(=O)N[C@@H](CCCCNC(=O)CCCCC1SC[C@H]2NC(=O)N[C@@H]12)C(=O)N[C@@H](Cc1ccc(O)c(I)c1)C(=O)NCCCCCC(=O)N[C@@H](CCC(=O)O)C(=O)N[C@H](C(=O)N[C@@H](CC(=O)O)C(=O)COC(=O)c1c(C)cccc1C)C(C)C` (stereo not given in full) (Ac-K(X1)[Tyr(3-I)][Ahx]EV-{AspCH2OBz(2,6-Me2)}), the result at Caspase-3 (Homo sapiens) [7], at Caspase-7 (Homo sapiens) [8], at Caspase-8 (Homo sapiens), at Caspase-9 (Homo sapiens) [12] and on Caspase-9 (Homo sapiens) [13] was Active. In addition, on Caspase-6 (Homo sapiens), the result was inactive.
